The record followed here is ChEMBL document CHEMBL3585292, “Anti-dormant mycobacterial activity and target analysis of nybomycin produced by a marine-derived Streptomyces sp” (2015).

For assay [1], the system named is Mycobacterium tuberculosis. Briefly: Antibacterial activity against Mycobacterium bovis BCG under hypoxic condition after 14 days by MTT assay. It is filed as functional. Particulars: variant bovis BCG, 336 h. The method, boiled down: (§1)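 MTT microdilution. Mid-log bacilli in 7H9 with 10% OADC, 0.5% glycerol, 0.05% Tween 80, seeded at 1 × 10⁴ CFU/0.1 mL (M. smegmatis) or 1 × 10⁵ CFU/0.1 mL (BCG, M. tuberculosis), then serially diluted sample added. Aerobic incubation at 37 °C; hypoxic incubation at 37 °C under N2 with 0.2% O2. MTT (0.5 mg/mL, 50 µL) added for 12 h more, OD560 read to give MIC.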
(In general: Tetrazolium dyes change colour on reduction, which living cells bring about.)

Assay [2] has as its system Mycobacterium tuberculosis. Briefly: Antibacterial activity against Mycobacterium bovis BCG under aerobic condition after 7 days by MTT assay. It is filed as functional. The note with it: variant bovis BCG, 168 h. The method, boiled down: as §1

In brackets after ≈: the same amount, converted by molar mass.

What is called MIC is the smallest concentration in the dilution series that meets the test's criterion for growth inhibition. A low value points to a more susceptible organism. As to `Cc1cc(=O)n2c3c(c4c(cc13)c(CO)cc(=O)n4C)OC2`, the minimum inhibitory concentration (MIC) in assay [1] and in assay [2] was 1 µg/mL (≈ 3.35 µM) throughout.
For `NNC(=O)c1ccncc1` [ISONIAZID], the MIC is greater than 100 µg/mL in assay [1] and 0.05 µg/mL (≈ 0.365 µM) in assay [2].
The matching figures for `Cc1cc(=O)n2c3c(c4c(cc13)c(COC(=O)CCCc1cn(CCOCCOCCOCCOCCOCCOCCOCCOCCOCCOCCNC(=O)CCCC[C@@H]3SC[C@@H]5NC(=O)N[C@@H]53)nn1)cc(=O)n4C)OC2`: 6.25 µg/mL (≈ 5.46 µM) and 12.5 µg/mL (≈ 10.9 µM).
Turning to `COC(=O)CCCc1cn(CCOCCOCCOCCOCCOCCOCCOCCOCCOCCOCCNC(=O)CCCC[C@@H]2SC[C@@H]3NC(=O)N[C@@H]32)nn1`, the MIC in assay [1] and in assay [2] was greater than 200 µg/mL in each case.
